Activity calls are given as the source filed them. The rule behind the calls is not given here.
Legend:
Type in all cases: functional, cell-based
[1] = target: T1, Lysophosphatidic acid receptor 5 (Homo sapiens, UniProt Q9H1C0); test: Agonist activity at human LPA5 receptor expressed in RH7777 cells assessed as calcium mobilization incubated for 15 mins by FLIPR method
In short: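 RH7777 cells stably expressing hLPA5, plated 20,000/well in 0.2% FBS medium 18–20 h, loaded 45 min at 37 °C with Calcium 5 dye in HBSS/20 mM HEPES/2.5 mM probenecid pH 7.4. […] Duplicates.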

[2] = target: T1, Lysophosphatidic acid receptor 5; test: Antagonist activity at human LPA5 receptor expressed in RH7777 cells assessed as inhibition of EC80 concentration of hexadecyl LPA-induced calcium mobilization incubated for 15 mins by FLIPR method
[3] = target: T1, Lysophosphatidic acid receptor 5; test: Antagonist activity at human LPA5 receptor expressed in RH7777 cells assessed as inhibition of EC80 concentration of hexadecyl LPA-induced calcium mobilization incubated for 15 mins by FLIPR method relative to hexadecyl LPA

T1 sequence (Q9H1C0 whole entry): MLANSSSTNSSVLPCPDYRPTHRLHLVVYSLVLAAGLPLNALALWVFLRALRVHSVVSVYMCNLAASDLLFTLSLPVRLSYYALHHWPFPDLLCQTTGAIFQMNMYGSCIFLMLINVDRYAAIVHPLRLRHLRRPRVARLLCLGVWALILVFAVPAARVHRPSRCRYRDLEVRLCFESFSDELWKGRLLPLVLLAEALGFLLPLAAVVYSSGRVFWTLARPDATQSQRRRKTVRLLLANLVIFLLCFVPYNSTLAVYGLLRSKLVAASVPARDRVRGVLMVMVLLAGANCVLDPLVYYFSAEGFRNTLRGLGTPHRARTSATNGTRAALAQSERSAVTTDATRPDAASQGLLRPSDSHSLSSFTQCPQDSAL

| Structure (SMILES) | Activity [1] | IC50 [2] [nM] | inhibition [3] [%] | inhibition ([3]; filed as antagonist) [%] |
| --- | --- | --- | --- | --- |
| COc1cc2c(C(=O)N3CCC(C(N)=O)CC3)cn(-c3cccc(N(C)C)c3)c(=O)c2cc1OC | inactive | > 10000 |  |  |
| COc1cc2c(C(=O)N(C)OC)cn(-c3cccc(N(C)C)c3)c(=O)c2cc1OC | inactive | 320 | 33 |  |
| COc1cc2c(=O)n(-c3cccc(N(C)C)c3)cc(C(=O)N3CCC(F)CC3)c2cc1OCc1cccc2ccccc12 | inactive | > 10000 |  |  |
| COc1cc2c(C(=O)N3CCCCC3)cn(-c3cccc(OC(C)C)c3)c(=O)c2cc1OC | inactive | 630 |  | 100 |
| COc1cc2c(C(=O)N3CCCCC3)cn(-c3ccc4sccc4c3)c(=O)c2cc1OC | inactive | 640 |  | 101 |
| COc1cc2c(C(=O)N3CCCCC3)cn(-c3ccc4cccc(C)c4c3)c(=O)c2cc1OC | inactive | 210 |  | 108 |
| COc1cc2c(C(=O)N3CCCCC3)cn(-c3ccccn3)c(=O)c2cc1OC | inactive | > 10000 |  |  |
| COc1cc2c(=O)n(-c3cccc(N(C)C)c3)cc(C(=O)N3CCC(F)CC3)c2cc1OCc1ccccn1 | inactive | > 10000 |  |  |
| COc1cc2c(C(=O)N3CCCCC3)cn(-c3ccc4onc(C)c4c3)c(=O)c2cc1OC | inactive | 3900 |  | 56 |
| COc1cc2c(C(=O)N3CCCc4ccccc43)cn(-c3cccc(N(C)C)c3)c(=O)c2cc1OC | inactive | 4320 |  | 86 |
| CN(C)c1cccc(-n2cc(C(=O)N3CCC(F)CC3)c3ccccc3c2=O)c1 | inactive | > 10000 |  |  |
| COc1cc2c(C(=O)N3CCC(c4ccccc4)CC3)cn(-c3cccc(N(C)C)c3)c(=O)c2cc1OC | inactive | 1190 |  | 108 |
| COc1cc2c(C(=O)N3CCC(OC)CC3)cn(-c3cccc(N(C)C)c3)c(=O)c2cc1OC | inactive | 640 |  | 89 |
| COc1ccc2c(=O)n(-c3cccc(N(C)C)c3)cc(C(=O)N3CCC(F)CC3)c2c1 | inactive | > 10000 |  |  |
| COc1cc2c(C(=O)N3CCC(C(F)(F)F)CC3)cn(-c3cccc(N(C)C)c3)c(=O)c2cc1OC | inactive | 1560 |  | 87 |
| COc1cc2c(C(=O)N3CCCCC3)cn(-c3ccncc3)c(=O)c2cc1OC | inactive | > 10000 |  |  |
| CCNC(=O)c1cn(-c2cccc(N(C)C)c2)c(=O)c2cc(OC)c(OC)cc12 | inactive | > 10000 |  |  |
| CCCCCOc1cc2c(C(=O)N3CCC(F)CC3)cn(-c3cccc(N(C)C)c3)c(=O)c2cc1OC | inactive | 230 |  | 111 |
| COc1cc2c(C(=O)N3CCCCC3)cn(-c3cccc(C(=O)N(C)C)c3)c(=O)c2cc1OC | inactive | > 10000 |  |  |
| COc1cc2c(C(=O)C3CCCCC3)cn(-c3cccc(N(C)C)c3)c(=O)c2cc1OC | inactive | > 10000 |  |  |
| CC#CC1CCN(C(=O)c2cn(-c3cccc(N(C)C)c3)c(=O)c3cc(OC)c(OC)cc23)CC1 | inactive | 91 |  | 91 |
| CCCCCNC(=O)c1cn(-c2cccc(N(C)C)c2)c(=O)c2cc(OC)c(OC)cc12 | inactive | > 10000 |  |  |
| COc1cc2c(C(=O)NCc3ccccc3)cn(-c3cccc(N(C)C)c3)c(=O)c2cc1OC | inactive | > 10000 |  |  |
| COc1cc2c(C(=O)N3CCCCC3)cn(-c3ccc4scc(C)c4c3)c(=O)c2cc1OC | inactive | 32 |  | 105 |
| COc1cc2c(C(=O)N3C4CCC3CC4)cn(-c3cccc(N(C)C)c3)c(=O)c2cc1OC | inactive | > 10000 |  |  |

| Structure (SMILES) | Activity [1] | IC50 [2] [nM] | inhibition [3] [%] | inhibition ([3]; filed as antagonist) [%] |
| --- | --- | --- | --- | --- |
| COc1cc2c(=O)n(-c3cccc(N(C)C)c3)cc(C(=O)N3CCC(F)CC3)c2cc1O | inactive | 1370 |  | 93 |
| COc1cc2c(C(=O)N3CCC(c4ccc(F)cc4F)CC3)cn(-c3cccc(N(C)C)c3)c(=O)c2cc1OC | inactive | > 10000 |  |  |
| COc1cc2c(C(=O)N3CCC(C)(C)CC3)cn(-c3cccc(N(C)C)c3)c(=O)c2cc1OC | inactive | 1100 |  | 90 |
| COc1cc2c(=O)n(-c3cccc(N(C)C)c3)cc(C(=O)N3CCC(F)CC3)c2cc1OC(C)C | inactive | 369 |  | 96 |
| COc1cc2c(C(=O)N3CCCCC3)cn(-c3cccc(C(C)(C)C)c3)c(=O)c2cc1OC | inactive | 173 |  | 107 |
| COc1cc2c(C(=O)NC3CCCC3)cn(-c3cccc(N(C)C)c3)c(=O)c2cc1OC | inactive | > 10000 |  |  |
| COc1cc2c(C(=O)N3CCCCC3)cn(-c3cccc(C(C)C)c3)c(=O)c2cc1OC | inactive | 63 |  | 105 |
| COc1cc2c(C(=O)N3CCCCC3C)cn(-c3cccc(N(C)C)c3)c(=O)c2cc1OC (racemic) | inactive | 990 |  | 98 |
| COc1cc2c(=O)n(-c3cccc(N(C)C)c3)cc(C(=O)N3CCC(F)CC3)c2cc1OC1CCCCC1 | inactive | 510 |  | 96 |
| COc1cc2c(C(=O)N3CCCCC3)cn(-c3cccc(C(C)=O)c3)c(=O)c2cc1OC | inactive | 1760 |  | 74 |
| COc1cc2c(C(=O)N3CCCCCCC3)cn(-c3cccc(N(C)C)c3)c(=O)c2cc1OC | inactive | 301 |  | 109 |
| COc1cc2c(C(=O)N3CCCCC3)cn(-c3cccnc3)c(=O)c2cc1OC | inactive | > 10000 |  |  |
| COc1cc2c(C(=O)N3CCC(F)CC3)cn(-c3ccc4occc4c3)c(=O)c2cc1OC | inactive | 1490 |  | 88 |
| COc1cc2c(C(=O)N3C4CCCC3CC4)cn(-c3cccc(N(C)C)c3)c(=O)c2cc1OC | inactive | 230 |  | 103 |
| COc1cc2c(C(=O)N3CCC(C)CC3)cn(-c3cccc(N(C)C)c3)c(=O)c2cc1OC | inactive | 160 |  | 105 |
| COc1cc2c(C(=O)N3CCCC3)cn(-c3cccc(N(C)C)c3)c(=O)c2cc1OC | inactive | > 10000 |  |  |
| COc1cc2c(=O)n(-c3cccc(N(C)C)c3)cc(C(=O)N3CCC(F)CC3)c2cc1OC1CCCC1 | inactive | 890 |  | 103 |
| COc1cc2c(C(=O)N3CCCCC3)cn(-c3cccc(C(N)=O)c3)c(=O)c2cc1OC | inactive | > 10000 |  |  |
| COc1cc2c(=O)n(-c3cccc(N(C)C)c3)cc(C(=O)N3CCC(F)CC3)c2cc1OCC(F)(F)F | inactive | 2500 |  | 74 |
| COc1cc2c(C(=O)N3CCOCC3)cn(-c3cccc(N(C)C)c3)c(=O)c2cc1OC | inactive | 2200 |  | 71 |
| COc1cc2c(C(=O)N(C)Cc3ccncc3)cn(-c3cccc(N(C)C)c3)c(=O)c2cc1OC | inactive | > 10000 |  |  |
| COc1cc2c(C(=O)Nc3ccccc3)cn(-c3cccc(N(C)C)c3)c(=O)c2cc1OC | inactive | > 10000 |  |  |
| CCCOc1cc2c(C(=O)N3CCC(F)CC3)cn(-c3cccc(N(C)C)c3)c(=O)c2cc1OC | inactive | 480 |  | 109 |
| COc1cc2c(C(=O)N3CCC3)cn(-c3cccc(N(C)C)c3)c(=O)c2cc1OC | inactive | > 10000 |  |  |
| COc1cc2c(C(=O)N(C)C)cn(-c3cccc(N(C)C)c3)c(=O)c2cc1OC | inactive | > 10000 |  |  |

Reference: ChEMBL document CHEMBL5352427, “Isoquinolone derivatives as lysophosphatidic acid receptor 5 (LPA5) antagonists: Investigation of structure-activity relationships, ADME properties and analgesic effects” (Eur J Med Chem, 2022)
